Compound activity deposited in PubChem by The Scripps Research Institute Molecular Screening Center.
In the library only some 4.5% were active in any assay of this set; here they are far more common.
OX1R antag-1: blocks the human orexin 1 receptor | O43613 | OX1R-expressing cells, FRET antagonist read-out | inhibition, % at 6.6 µM | hit rate 1.8% among 330,000 | AID 485270; in the data active means inhibition mostly above about 38%, no sharp cut-off; inactive means mostly below about 40%;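 further: 0% = agonist challenge alone and 100% = reference antagonist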
TAAR1 antag: antagonists of human TAAR1. hit rate 1.5% among 360,000. AID 624466. CHO RD-HGA16 TAAR1, Fluo-8 calcium fluorescence, antagonist. Q96RJ0. inhibition, % at 3 µM;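 active means inhibition above a per-plate cutoff, the mean inhibition of test compounds on that plate plus 3 SD, cut at about 49% in these data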;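 further: 0% = DMSO plus EC80 beta-PEA response and 100% = DMSO alone without agonist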
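test system = CHO RD-HGA16 cells bearing hTAAR1 | replication = singlicate | controls = DMSO-only wells and EC80 β-PEA-stimulated wells | reagent = EC80 β-phenethylamine stimulus | read-out basis = percent inhibition of PEA-evoked calcium signal, max/basal emission ratio | schedule = seeding 17-24 h prior, 75-min 37 °C, 30-min RT dye loading | signal = kinetic Fluo-8 calcium fluorescence measurement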
CHO parental Ca: signal in parental CHO cells, OX1R antagonist counter-screen | AID 463079 | inhibition, % at 5.6 µM | hit rate 0.63% among 330,000 | parental CHO-K1, ATP-induced calcium, Fluo-8 fluorescence;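 active means inhibition above that plate's mean sample inhibition plus 3 SD, cut at about 26% in these data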;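 further: 0% = ATP-challenged DMSO wells and 100% = DMSO wells without ATP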
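Measured by: calcium-sensitive Fluo-8 fluorescence / Test system: CHO parental line / Controls: ATP-challenged DMSO wells low, unchallenged DMSO wells high / Measure: % inhibition / Compound: single nominal dose of 5.6 µM per compound / Replicates: single well per compound, no replicates / Reagent: ATP as calcium-mobilizing challenge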
TAAR1 agonist: human TAAR1 agonism; CHO RD-HGA16 TAAR1, Fluo-8 calcium fluorescence; vehicle wells 0%, saturating PEA agonist 100%; Q96RJ0; activation, % at 3 µM; hit rate 0.99% among 360,000;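 active means activation above the mean activation of all test compounds in the run plus 3 SD, cut at about 38% in these data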
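System: CHO-derived RD-HGA16 cells with stable Gα16 and human TAAR1 / Times: 17-24 h plating, Fluo-8 75 min 37 °C, 30 min RT / Technique: calcium-sensitive Fluo-8 signal, excitation 470-495, emission 515-575 nm / Measure: % activation relative to PEA EC100 response / Benchmarks: DMSO and PEA EC100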
OX1R antag-2: blocks the human orexin 1 receptor; hit rate 0.43% among 330,000; CHO/OX1R cells, Fluo-8 calcium fluorescence, orexin A; AID 434989; inhibition, % at 5 µM;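 active means inhibition above its plate's threshold, mean inhibition of all tested compounds on the plate plus 3 SD, cut at about 37% in these data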;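 further: 0% = orexin A challenge wells and 100% = SB-334867-A antagonist wells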
GPR7 antagonist: antagonists of human GPR7 (neuropeptides B/W receptor 1); hit rate 1.1% among 290,000; P48145; GPR7-expressing cells, fluorescence antagonist assay; inhibition, % at 4.4 µM; in the data active means inhibition above about 16%, passing the limit was not always enough;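 further: cells stimulated with the agonist NPW; 0% = agonist with vehicle and 100% = vehicle without agonist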
Target sequence (P48145 whole entry, looked up): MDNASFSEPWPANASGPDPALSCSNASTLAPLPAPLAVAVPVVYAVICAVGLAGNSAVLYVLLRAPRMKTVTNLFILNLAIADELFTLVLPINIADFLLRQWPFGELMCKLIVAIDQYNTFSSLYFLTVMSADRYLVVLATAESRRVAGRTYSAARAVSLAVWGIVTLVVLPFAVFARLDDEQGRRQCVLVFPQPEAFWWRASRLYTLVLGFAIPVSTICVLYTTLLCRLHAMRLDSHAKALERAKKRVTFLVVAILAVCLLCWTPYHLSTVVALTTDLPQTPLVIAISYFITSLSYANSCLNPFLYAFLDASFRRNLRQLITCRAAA
TAAR1 nonsel count: nonselective antagonist in TAAR1 antagonist counter-screen; hit rate 77% among 2,400; shares compounds with TAAR1 antag; AID 651780; inhibition, % at 3 µM; counterscreen cell line, calcium fluorescence, antagonist mode; in the data active means inhibition above about 22%;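 further: CHO-Ga16 host cells stimulated with ATP at an EC80 level; 0% = agonist EC80 plus vehicle and 100% = vehicle without agonist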
TAAR1 antag conf: human TAAR1 antagonism, confirmed. shares compounds with TAAR1 antag. TAAR1-expressing cells, fluorescence antagonist read-out. inhibition, % at 3 µM. hit rate 40% among 2,400. AID 651785; in the data active means inhibition above about 49%;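 further: CHO-Ga16 host cells challenged with agonist PEA near its EC80; 0% = agonist at EC80 plus vehicle and 100% = vehicle with no agonist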
Ga16 ag counter: nonselective Ga16 agonism, counter-screen. shares compounds with TAAR1 antag. hit rate 18% among 2,400. Ga16-expressing cells, calcium fluorescence, agonist counterscreen. AID 651953. activation, % at 3 µM; in the data active means activation above about 12%;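 further: 0% = vehicle wells and 100% = saturating stimulus response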
TAAR1 ag counter: counter-screen for human TAAR1 antagonists: TAAR1 agonists; hTAAR1 cell line, fluorescence activation, agonist mode; activation, % at 3 µM; shares compounds with TAAR1 antag; hit rate 2% among 2,400; in the data active means activation above about 37%;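 further: CHO cells stably expressing TAAR1 with calcium dye readout; 0% = DMSO vehicle and 100% = full agonist response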
* hit, by the source's call.

For O=C(NCCO)c1cccc(Nc2nc(-c3ccccc3)c3cc(Cl)ccc3n2)c1 the results were OX1R antag-1 10, TAAR1 antag 49*, CHO parental Ca -16, TAAR1 agonist 10, OX1R antag-2 -25, GPR7 antagonist -20, TAAR1 nonsel count 30*, TAAR1 antag conf 37, Ga16 ag counter 5 and TAAR1 ag counter 14.
For C#CCNC(=O)C1=C[C@H](c2csc3ccccc23)C[C@H](OCc2ccc(CO)cc2)O1 the results were OX1R antag-1 4, TAAR1 antag 65*, CHO parental Ca -2, TAAR1 agonist 31, OX1R antag-2 -8, GPR7 antagonist -11, TAAR1 nonsel count 24*, TAAR1 antag conf 40, Ga16 ag counter 9 and TAAR1 ag counter 10.
For Cc1cc(-c2ccc(S(=O)(=O)N(C)Cc3ccccc3)cc2)on1 the results were OX1R antag-1 29, TAAR1 antag 65*, CHO parental Ca 38*, TAAR1 agonist 9, OX1R antag-2 0, GPR7 antagonist 1, TAAR1 nonsel count 26*, TAAR1 antag conf 51*, Ga16 ag counter 10 and TAAR1 ag counter 17.
`O=C1CN(S(=O)(=O)c2cccc(C(=O)O)c2)c2ccccc2N1` gave OX1R antag-1 12, TAAR1 antag -19, CHO parental Ca 2, TAAR1 agonist 0, OX1R antag-2 7 and GPR7 antagonist -9.
For O=C1NC(c2ccc3c(c2)OCO3)c2c(-c3ccccc3)n[nH]c21 (stereo not drawn) the results were TAAR1 antag -6 and TAAR1 agonist 4.
For NS(=O)(=O)c1ccc(CCNC(=O)C2CCCN2C(=O)c2cccs2)cc1 (stereo not drawn) the results were TAAR1 antag -26 and TAAR1 agonist 4.
CC(=O)OCC1OC(n2cc(F)c(=O)[nH]c2=O)C(OC(C)=O)C1OC(C)=O (stereo not drawn) was read as OX1R antag-1 1, TAAR1 antag -28, CHO parental Ca -9, TAAR1 agonist 2 and OX1R antag-2 2.
For CCNC(=O)C/C(C)=N/NC(=O)C(=O)Nc1ccc(CC)cc1 the results were OX1R antag-1 30, TAAR1 antag 16, CHO parental Ca -20, TAAR1 agonist 0, OX1R antag-2 -2 and GPR7 antagonist -19.
COc1cc(-c2nnc(SCC(=O)c3ccc(C)cc3)o2)cc(OC)c1OC was read as OX1R antag-1 12, TAAR1 antag 54*, CHO parental Ca -33, TAAR1 agonist 4, OX1R antag-2 -17, GPR7 antagonist -5, TAAR1 nonsel count 26*, TAAR1 antag conf 28, Ga16 ag counter 4 and TAAR1 ag counter 1.
Cc1ccc(CNC(=O)CC2(CC3=NS(=O)(=O)c4ccccc4N3)CCCC2)cc1 was read as OX1R antag-1 13, TAAR1 antag 66*, CHO parental Ca -6, TAAR1 agonist 12, OX1R antag-2 -11, GPR7 antagonist -5, TAAR1 nonsel count 32*, TAAR1 antag conf 51*, Ga16 ag counter 11 and TAAR1 ag counter 19.
